In data set [1] the test system is Hepatocyte. Briefly: Drug metabolism in rat hepatocytes assessed as oxidation of the terminal bicyclohexane substituent at 10 uM by LC/MS/MS analysis. Type of data set: ADME, cell-based.
Data set [2] concerns Hepatitis C virus. Briefly: Antiviral activity against Hepatitis C virus genotype 1b expressing NS4B V105M mutant infected in human HuH7 cells after 48 hrs by luciferase reporter gene assay. Format: functional, organism-based, Hepacivirus hominis. Conditions: Huh-7, 48 h; call rule not given here.
Data set [3] can be described thus: Lipophilicity, log D of the compound by chromatographic analysis. Type of data set: physicochemical. In short, it runs like this:
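Lipophilicity was measured chromatographically and reported as ChromLogD; ≥6 replicates.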

The subject of data set [4] is Hepatitis C virus. Description: Antiviral activity against Hepatitis C virus genotype 1a infected in human HuH7 cells after 48 hrs by luciferase reporter gene assay. Type of data set: functional, organism-based, Hepacivirus hominis. To be noted: subtype 1a, Huh-7, 48 h. (In general: Reporter assays use an easily measured gene product as a stand-in for the process of interest.)

Data set [5] in a line: Clearance in CD rat at 1 mg/kg, iv by LC/MS/MS analysis. Type of data set: ADME, organism-based. More on the design: dose 1 mg/kg, route intravenous. Conditions: in vivo. An outline of the steps: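 Intravenous dose of 1 mg/kg in DMSO/20% HP-β-CD (10:90) (n = 4). Clearance, Vdss and t1/2 were derived from the plasma concentration–time profiles.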
Data set [6] in a line: Displacement of [3H]-3-(1-(3-chloro-6-isopropyl-8-(trifluoromethyl)imidazo[1,2-a]pyridine-2-carbonyl)piperidin-4-yl)oxazolidin-2-one from HCV genotype 1b C-terminal His-tagged NS4B (1 to 261 aa) expressed in baculovirus infected SF9 cells after overnight incubation. More on the design: species or system Hepatitis C virus subtype 1b. In general terms: In a radioligand displacement assay an active substance lowers the binding of a labelled ligand.

Data set [7] relates to Hepatitis C virus. Briefly: Antiviral activity against Hepatitis C virus genotype 1b expressing NS4B H94N mutant infected in human HuH7 cells after 48 hrs by luciferase reporter gene assay. To be noted: Huh-7, 48 h. Type of data set: functional, organism-based, Hepacivirus hominis.
Data set [8] has as its system Hepatocyte. Description: Drug metabolism in human hepatocytes assessed as oxidation of the terminal bicyclohexane substituent at 10 uM by LC/MS/MS analysis. Format: ADME, cell-based.
The subject of data set [9] is Hepatitis C virus. Briefly: Antiviral activity against Hepatitis C virus genotype 1b infected in human HuH7 cells after 48 hrs by luciferase reporter gene assay. Format: functional, organism-based, Hepacivirus hominis. Conditions: Huh-7, 48 h.
In data set [10] the test system is Hepatitis C virus. Description: Antiviral activity against wild-type Hepatitis C virus genotype 1a infected in PXB mouse assessed as log reduction in viral mRNA titer at 10 to 30 mg/kg, po bid every 12 hrs for 7 days measured on day 4 relative to control. Conditions: dose mg/kg 10-30. Format: functional, Hepacivirus hominis, subtype 1a. In short, it runs like this: (§1)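 PXB mice infected with wild-type HCV genotype 1a virus were dosed orally b.i.d. 5−8 weeks after infection with the phosphate prodrug of the lead (10 or 30 mg/kg) for 7 days, n = 4/group. A non-nucleoside NS5B inhibitor at 100 mg/kg b.i.d. served as positive control. Read-out was HCV viral RNA titer (viral load) over the course of treatment.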

Data set [11] is described as follows: Toxicity in po dosed PXB mouse assessed as induction of metabolism administered bid every 12 hrs for 7 days. Format: organism-based. Conditions: in vivo. In short, it runs like this: (§2)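 Repeat-dose tolerability study in uninfected PXB mice, run before HCV infection. The test agent was given orally as a phosphate prodrug at 10 and 30 mg/kg b.i.d. for 7 days. Plasma exposure of the parent drug was followed over the course, and liver tissue was taken 12 h after dosing on day 7.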

Data set [12] concerns Hepatitis C virus. Description: Antiviral activity against wild-type Hepatitis C virus genotype 1a infected in PXB mouse assessed as log reduction in viral mRNA titer at 10 to 30 mg/kg, po bid every 12 hrs for 7 days measured after 12 hrs relative to control. Type of data set: functional, Hepacivirus hominis, subtype 1a. To be noted: dose mg/kg 10-30. An outline of the steps: as §1

In data set [13] the test system is Mus musculus. Description: AUC (0 to 12 hrs) in PXB mouse assessed as 4-(3-chloro-6-cyclopropyl-8-(trifluoromethyl)imidazo[1,2-a]pyridine-2-carbonyl)-1-((trans)-4-hydroxycyclohexyl)piperazin-2-one level at 10 mg/kg, po. Format: ADME, organism-based, Plasma. More on the design: time < 12 hr, dose 10 mg/kg, route oral. Conditions: in vivo. An outline of the steps:
(§3)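 Single oral dose of the phosphate prodrug at 10 or 30 mg/kg to uninfected PXB mice (n = 3/group). Plasma levels of the parent drug were followed over 12 h, and AUC0−12h was calculated for the parent.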

Data set [14] relates to Hepatitis C virus. Briefly: Antiviral activity against wild-type Hepatitis C virus genotype 1a infected in po dosed PXB mouse assessed as log reduction in viral mRNA titer administered bid every 12 hrs for 7 days measured on day 7 relative to control. Format: functional, organism-based. To be noted: Hepacivirus hominis; subtype 1a. In short, it runs like this: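 PXB mice were infected with HCV genotype 1a wild-type virus and treated 5−8 weeks later (n = 4/group). Oral dosing b.i.d. for 7 days: prodrug at 10 or 30 mg/kg, or positive control at 100 mg/kg. Serum HCV RNA titers (viral load) were followed over the course of dosing.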

A short description of data set [15]: Toxicity in po dosed PXB mouse assessed as compound accumulation administered bid every 12 hrs for 7 days. Type of data set: organism-based. Conditions: in vivo. In short, it runs like this:
as §2

In data set [16] the test system is Mus musculus. Briefly: AUC (0 to 12 hrs) in PXB mouse assessed as 4-(3-chloro-6-cyclopropyl-8-(trifluoromethyl)imidazo[1,2-a]pyridine-2-carbonyl)-1-((trans)-4-hydroxycyclohexyl)piperazin-2-one level at 30 mg/kg, po. Format: ADME, organism-based, Plasma. Also noted: time < 12 hr, dose 30 mg/kg, route oral. To be noted: in vivo. In short, it runs like this: as §3

Another data set has as its system Liver. Description: Drug uptake in PXB mouse liver assessed as 4-(3-chloro-6-cyclopropyl-8-(trifluoromethyl)imidazo[1,2-a]pyridine-2-carbonyl)-1-((trans)-4-hydroxycyclohexyl)piperazin-2-one level at 10 to 30 mg/kg, po bid every 12 hrs for 7 days measured 12 hrs post last dose. Also noted: dose 10-30 mg/kg, route oral. To be noted: in vivo. Type of data set: ADME, organism-based. In short, it runs like this: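 Uninfected PXB mice were given the prodrug orally at 10 or 30 mg/kg b.i.d. for 7 days. Liver tissue was taken 12 h after the day-7 dose and the level of parent drug in liver was measured relative to plasma.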

Data set [17] is described as follows: Aqueous solubility in fasted state simulated intestinal fluid at pH 6.5 by LC/UV analysis. Type of data set: physicochemical.
The test system of another data set is Rattus norvegicus. Description: Prodrug conversion in CD rat assessed as 4-(3-chloro-6-cyclopropyl-8-(trifluoromethyl)imidazo[1,2-a]pyridine-2-carbonyl)-1-((trans)-4-hydroxycyclohexyl)piperazin-2-one level at 300 mg/kg, po. Type of data set: ADME, organism-based. More on the design: dose 300 mg/kg, route oral. To be noted: in vivo. An outline of the steps:
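CD rats were given a single oral dose of 300 mg/kg of parent suspension or of prodrug. Plasma was assayed for the parent drug and for uncleaved prodrug.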

On to `O=C(c1nn2c(C(F)(F)F)cc(C3CC3)cc2c1Cl)N1CCN([C@@H]2C[C@H]3C[C@H]3C2)C(=O)C1`, for which the Stability result with Hepatocyte [1] and in the data set with Hepatocyte [8] was “Unstable” each time. Further, the concentration giving a half-maximal response (EC50) (in general, the concentration needed to bring the measured effect to its halfway point) in the data set on Hepatitis C virus [2] turned out to be 2 nM; in the data set with Hepatitis C virus [4], 0.1 nM; in the data set with Hepatitis C virus [7], 0.7 nM; in the data set on Hepatitis C virus [9], 0.06 nM. The chromatographic logD (as a rule, a lipophilicity value derived from retention on a column) in data set [3] was 6.4. Further, in data set [5], the clearance – broadly, a measure of how efficiently the substance is removed, as volume per time – stood at 70 mL/min/kg. Besides, the IC50 (in general, the concentration that inhibits the measured activity by half) in data set [6] amounted to 4 nM.

In the case of `O=C(c1nc2c(C(F)(F)F)cc(C3CC3)cn2c1Cl)N1CCN([C@H]2CC[C@H](OP(=O)(O)O)CC2)C(=O)C1`, the FC in the data set with Hepatitis C virus [10] was found to be 4; with Hepatitis C virus [12] it was 1. For the same compound, the figures for the MTD at 7 days in data set [11] and in [15] were 30 mg/kg and 10 mg/kg, respectively. In addition, the exposure (AUC) (commonly concentration integrated over time) in the data set with Mus musculus [13] turned out to be 15000 ng·h/mL; with Mus musculus [16] it was 66000 ng·h/mL. Moreover, the Activity entry with Hepatitis C virus [14] is “Dose-dependent effect”. For the same compound, the Drug uptake result with Liver is reported as “Active”. Also, the solubility (as a rule, the dissolved amount per volume that the medium holds) in data set [17] was over 1000 µg/mL. Also, the Stability entry in the data set on Rattus norvegicus is “Unstable”.
